Experimental data reported in ChEMBL document CHEMBL1125344, “(Pyridylcyanomethyl)piperazines as orally active PAF antagonists” (J Med Chem, 1992).

Tests used:
[1] = molecular target: Platelet-activating factor receptor (Mus musculus) (UniProt Q62035); test: Oral dose required to inhibit PAF-induced mortality (PAF-Antagonistic activity)in mice by 50%.; type: functional; settings: Mus sp.
Summary of the method: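 Male Swiss mice, 22-26 g, in groups of 10. Compound or saline given po (20 mL/kg) 60 min before C18-PAF 100 µg/kg plus propranolol 1 mg/kg by tail vein. ID50 from percent inhibition of mortality versus controls.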

[2] = molecular target: Platelet-activating factor receptor (Rattus norvegicus) (UniProt P46002); test: Dose required to inhibit PAF-induced hypotension (PAF-Antagonistic activity) in normotensive rats by 50%.; type: functional
Platelet-activating factor receptor (Rattus norvegicus), sequence (P46002 whole entry): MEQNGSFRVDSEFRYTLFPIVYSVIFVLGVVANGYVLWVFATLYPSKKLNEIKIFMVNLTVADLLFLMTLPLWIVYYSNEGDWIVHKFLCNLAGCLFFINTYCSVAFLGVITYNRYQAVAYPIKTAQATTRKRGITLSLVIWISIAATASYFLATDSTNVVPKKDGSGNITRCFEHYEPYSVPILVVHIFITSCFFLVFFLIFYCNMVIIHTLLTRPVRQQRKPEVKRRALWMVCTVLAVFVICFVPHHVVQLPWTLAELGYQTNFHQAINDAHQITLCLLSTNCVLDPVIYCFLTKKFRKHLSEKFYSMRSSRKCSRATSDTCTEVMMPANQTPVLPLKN
Summary of the method: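 Male Sprague-Dawley rats, 180-220 g, anesthetized with sodium pentobarbital ip. Carotid blood pressure recorded. Compound given iv in saline (1 mL/kg) via femoral vein 3 min before PAF 0.5 µg/kg iv; vehicle controls. ID50 by linear regression of one curve of at least four doses, each the mean % inhibition from two or more experiments.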

[3] = molecular target: Platelet-activating factor receptor (Rattus norvegicus) (UniProt P46002); test: In vivo dose administered intravenously to inhibit PAF-induced hypotension (PAF-Antagonistic activity) in normotensive rats by 55%.; type: functional, organism-based

Platelet-activating factor receptor (Mus musculus), sequence (Q62035 whole entry): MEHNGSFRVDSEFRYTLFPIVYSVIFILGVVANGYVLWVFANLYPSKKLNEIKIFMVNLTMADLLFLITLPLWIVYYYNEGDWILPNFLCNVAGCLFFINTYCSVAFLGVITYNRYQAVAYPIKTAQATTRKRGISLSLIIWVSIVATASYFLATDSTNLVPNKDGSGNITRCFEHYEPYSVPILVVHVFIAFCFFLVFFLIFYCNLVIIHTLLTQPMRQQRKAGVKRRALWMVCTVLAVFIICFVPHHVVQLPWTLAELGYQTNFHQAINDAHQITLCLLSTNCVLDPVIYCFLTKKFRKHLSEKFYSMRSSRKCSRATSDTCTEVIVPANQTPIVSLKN

SMILES	ID50 [1] [mg/kg]	ID50 [2] [mg/kg]	ID50 [3] [mg/kg]
N#CC(c1cccnc1)N1CCN(C(=O)CC(O)(c2ccccc2)c2ccccc2)CC1 (stereo not given)	4.7	0.061	–
COc1cc(CCC(=O)N2CCN(C(=O)c3cc(OC)c(OC)c(OC)c3)CC2)cc(OC)c1OC	–	> 5	–
N#CC(c1cccnc1)N1CCN(C(=O)C(Cc2ccccc2)c2ccccc2)CC1 (stereo not given)	> 50	0.12	–
CC(NCC(=O)N1CCN(C(C#N)c2cccnc2)CC1)c1ccccc1 (stereo not given)	18	0.39	–
N#CC(c1cccnc1)N1CCN(C(=O)CNc2ccccc2)CC1 (stereo not given)	28	0.49	–
CC(C)(C)C(=O)N1CCN(C(C#N)c2cccnc2)CC1 (stereo not given)	–	> 5	–
N#CC(c1cccnc1)N1CCN(C(=O)Cc2c[nH]c3ccccc23)CC1 (stereo not given)	> 50	3.3	–
N#CC(c1cccnc1)N1CCN(C(=O)CN(Cc2ccccc2)Cc2ccccc2)CC1 (stereo not given)	> 10	1.7	–
O=C(CC(c1ccccc1)c1ccccc1)N1CCN(Cc2cccnc2)CC1	35	0.48	–
N#CC(c1cccc(Cl)c1)N1CCN(C(=O)CC(c2ccccc2)c2ccccc2)CC1 (stereo not given)	> 30	> 5	–
O=C(CC(c1ccccc1)c1ccccc1)N1CCC(Nc2cccnc2)CC1	–	2.4	–
N#CC(c1cccnc1)N1CCN(C(=O)OCC(c2ccccc2)c2ccccc2)CC1 (stereo not given)	> 30	0.078	–
N#CC(c1cccnc1)N1CCN(C(=O)/C(=C/c2ccccc2)c2ccccc2)CC1 (stereo not given)	> 20	0.17	–
N#CC(c1cccnc1)N1CCN(C(=O)c2ccc3ccccc3c2)CC1 (stereo not given)	–	–	5
N#CC(c1cccnc1)N1CCN(C(=O)CNCCCc2ccccc2)CC1 (stereo not given)	50	1.3	–
N#CC(c1cccnc1)N1CCN(C(=O)NC(c2ccccc2)c2ccccc2)CC1 (stereo not given)	30	0.29	–
N#CC(c1cccnc1)N1CCN(C(=O)/C=C/c2ccccc2)CC1 (stereo not given)	100	0.24	–
N#CC(c1cccnc1)N1CCN(C(=O)C=C(c2ccccc2)c2ccccc2)CC1 (stereo not given)	50	0.049	–
N#CC(c1cccnc1)N1CCC(OC(=O)CC(c2ccccc2)c2ccccc2)CC1 (stereo not given)	–	> 5	–
N#CC(c1cccnc1)N1CCN(CCC(c2ccccc2)c2ccccc2)CC1 (stereo not given)	15	3.1	–
COc1cc(C(=O)N2CCN(Cc3cccnc3)CC2)cc(OC)c1OC	> 100	> 5	–

SMILES	ID50 [1] [mg/kg]	ID50 [2] [mg/kg]	ID50 [3] [mg/kg]
N#CC(=C1CCN(C(=O)CC(c2ccccc2)c2ccccc2)CC1)c1cccnc1	30	0.42	–
N#CC(c1cccnc1)N1CCN(C(=O)CC(c2ccccc2)c2ccccc2)CC1 (stereo not given)	12	0.013	–
N#CC(c1cccnc1)N1CCN(C(=O)CNC(Cc2ccccc2)c2ccccc2)CC1 (stereo not given)	> 10	0.38	–
N#CC(c1cccnc1)N1CCN(C(=O)CNCC(c2ccccc2)c2ccccc2)CC1 (stereo not given)	> 10	0.36	–
N#CC1(Nc2cccnc2)CCN(C(=O)CNC(c2ccccc2)c2ccccc2)CC1	15	0.096	–
N#CC(c1cccnc1)N1CCN(CC(=O)NCCC(c2ccccc2)c2ccccc2)CC1 (stereo not given)	> 30	3	–
CN(CCCc1ccccc1)CC(=O)N1CCN(C(C#N)c2cccnc2)CC1 (stereo not given)	–	> 5	–
CC(C#N)(c1cccnc1)N1CCN(C(=O)C(c2ccccc2)c2ccccc2)CC1 (stereo not given)	> 30	> 5	–
N#CC(c1cccnc1)N1CCN(C(=O)CN(Cc2ccccc2)c2ccccc2)CC1 (stereo not given)	> 30	0.42	–
N#CC(c1cncs1)N1CCN(C(=O)CC(c2ccccc2)c2ccccc2)CC1 (stereo not given)	25	0.75	–
N#CC1(Nc2cccnc2)CCN(C(=O)CC(c2ccccc2)c2ccccc2)CC1	12	0.04	–
N#CC(c1cccnc1)N1CCN(C(=O)CCNC(c2ccccc2)c2ccccc2)CC1 (stereo not given)	5.4	0.025	–
CC(c1ccccc1)N(C)CC(=O)N1CCN(C(C#N)c2cccnc2)CC1 (stereo not given)	> 50	0.77	–
N#CC(c1cccnc1)N1CCN(C(=O)C(Cc2ccccc2)Cc2ccccc2)CC1 (stereo not given)	100	0.68	–
N#CC(c1cccnc1)C1CCN(C(=O)C(c2ccccc2)c2ccccc2)CC1 (stereo not given)	14	0.023	–
N#Cc1cccc(C(C#N)N2CCN(C(=O)CC(c3ccccc3)c3ccccc3)CC2)c1 (stereo not given)	> 30	> 5	–
N#CC(c1cccnc1)N1CCN(C(=O)CNCCC(c2ccccc2)c2ccccc2)CC1 (stereo not given)	14	0.21	–
N#CC(c1cccc(C(F)(F)F)c1)N1CCN(C(=O)CC(c2ccccc2)c2ccccc2)CC1 (stereo not given)	> 30	> 5	–
N#CC(c1cccnc1)N1CCN(C(=O)C(CCc2ccccc2)c2ccccc2)CC1 (stereo not given)	–	0.73	–
N#CC(c1cccnc1)N1CCN(C(=O)CCc2ccccc2)CC1 (stereo not given)	44	1.2	–
